Data from ChEMBL document CHEMBL1148841, “Synthesis, structural revision, and antioxidant activities of antimutagenic homoisoflavonoids from Hoffmanosseggia intricata” (Bioorg Med Chem Lett, 2007).

Experiments:
[1] = test system: Radical scavenging activity; assay: Antioxidant activity assessed as DPPH free radical scavenging activity; type: functional
Outline: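 Scavenging measured as reduction of the coloured DPPH (1,1-diphenyl-2-picrylhydrazyl) radical in methanolic solution; activity given as IC50.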

[2] = Antioxidant activity assessed as superoxide scavenging activity by NBT reduction assay; type: functional
Outline: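 Superoxide radicals produced in vitro by a non-enzymatic system; scavenging followed by nitro blue tetrazolium photoreduction, read spectrophotometrically at 560 nm; activity given as the concentration giving 50% inhibition (IC50).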

Compound | IC50 [1] | IC50 [2]
O=C1O[C@H]([C@@H](O)CO)C(O)=C1O [ASCORBIC ACID] | 25.1 µM | 852 µM
COc1ccc(/C=C2\COc3c(ccc(O)c3O)C2=O)cc1 [INTRICATINOL] | 10.1 µM | 30.1 µM
O=C1/C(=C/c2ccc(O)c(O)c2)COc2c1ccc(O)c2O | 4.5 µM | 8.5 µM
COc1ccc(O)c(C(C)(C)C)c1.COc1ccc(O)cc1C(C)(C)C [BUTYLATED HYDROXYANISOLE] | 34 µM | 966 µM

The remaining lines, values ahead:

IC50 [1] | IC50 [2] | Compound
> 200 µM | > 200 µM | COc1ccc(/C=C2\COc3c(ccc(OC)c3O)C2=O)cc1 [INTRICATIN]
8.3 µM | 26.5 µM | O=C1/C(=C/c2ccc(O)cc2)COc2c1ccc(O)c2O
